Assays:
Renin [1] = target: T1, Renin (Homo sapiens, UniProt P00797); assay: In vitro potency against plasma renin at a pH of 7.4; assay type: cell-free
T1 sequence (P00797 whole entry): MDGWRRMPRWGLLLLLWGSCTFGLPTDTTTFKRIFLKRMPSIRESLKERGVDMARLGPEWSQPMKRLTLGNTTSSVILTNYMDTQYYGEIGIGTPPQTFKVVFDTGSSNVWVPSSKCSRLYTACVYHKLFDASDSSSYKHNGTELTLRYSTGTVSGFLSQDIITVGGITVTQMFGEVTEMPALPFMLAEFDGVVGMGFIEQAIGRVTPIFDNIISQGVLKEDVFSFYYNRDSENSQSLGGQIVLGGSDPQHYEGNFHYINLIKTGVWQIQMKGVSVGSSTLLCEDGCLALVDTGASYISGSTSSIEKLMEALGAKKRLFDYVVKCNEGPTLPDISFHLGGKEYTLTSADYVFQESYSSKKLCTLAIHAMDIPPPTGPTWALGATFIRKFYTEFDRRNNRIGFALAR
Procedure, shortened: (§1)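 Human renin, either purified enzyme or renin in plasma, was assayed at the stated pH. Inhibition was reported as IC50 in nM.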

Renin [2] = target: T1, Renin; assay: In vitro potency against purified renin at a pH of 6.0.; procedure, shortened: as §1
Renin [3] = target: T1, Renin; assay: In vitro potency against purified renin at a pH of 7.4; procedure, shortened: as §1
Renin [4] = target: T1, Renin; assay: In vitro potency against plasma renin at a pH of 6.0; assay type: cell-free; procedure, shortened: as §1
[5] = Bioavailability in monkey (dose 10 mg/kg i.d. or 0.3 mg/kg i.v.); assay type: ADME, organism-based; details: primates, in vivo, iv
Procedure, shortened: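 Male cynomolgus monkeys (3–5 kg), salt-depleted, fasted overnight, pentobarbital-anesthetized (15 mg/kg bolus, then 0.10 mg kg⁻¹ min⁻¹ infusion). Compound given as HCl salt solution, either iv via a leg vein or id by catheter into the proximal duodenum after laparotomy; one dose per monkey. Serial plasma levels were measured by HPLC or bioassay, and AUC was fitted to a biexponential decay. Bioavailability = dose-corrected AUC(id)/AUC(iv) × 100.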

Row | SMILES | IC50 (Renin [1]) [nM] | IC50 (Renin [2]) [nM] | also measured
1 | CC(C)C[C@H](O)[C@H](O)[C@H](CC1CCCCC1)NC(=O)[C@H](C)O[C@@H](Cc1ccccc1)C(=O)N1CCCC1 | 3700 |  | 
2 | CC(C)C[C@H](O)[C@H](O)[C@H](CC1CCCCC1)NC(=O)[C@H](C)O[C@@H](Cc1ccccc1)C(=O)N1CCC1 | 1000 |  | 
3 | CCOC(=O)C(CCc1ccccc1)N[C@@H](CC(C)C)C(=O)N[C@@H](CC1CCCCC1)[C@@H](O)[C@@H](O)CC(C)C (stereo in doubt) |  | 240 | 
4 | CCCC[C@H](O[C@@H](Cc1ccccc1)C(=O)N1CCC(OC[S+](C)[O-])CC1)C(=O)N[C@@H](CC1CCCCC1)[C@@H](O)[C@@H](O)CC(C)C (some centres undefined) |  | 770 | 
5 | CCCCC1CCN(C(=O)[C@H](Cc2ccccc2)O[C@@H](CCCC)C(=O)N[C@@H](CC2CCCCC2)[C@@H](O)[C@@H](O)CC(C)C)CC1 |  | 1100 | 
6 | COCOC1CCN(C(=O)[C@H](Cc2ccccc2)O[C@@H](C)C(=O)N[C@@H](CC2CCCCC2)[C@@H](O)[C@@H](O)CC(C)C)CC1 | 340 |  | IC50 (Renin [3]): 7 nM; IC50 (Renin [4]): 27 nM
7 | CC(C)C[C@H](O)[C@H](O)[C@H](CC1CCCCC1)NC(=O)C(C)N[C@H](Cc1ccccc1)C(=O)N1CCOCC1 (single isomer, unassigned; less polar) |  | 1600 | 
8 | CCCC[C@@H](N[C@@H](Cc1ccccc1)C(=O)N1CCOCC1)C(=O)N[C@@H](CC1CCCCC1)[C@@H](O)[C@@H](O)CC(C)C |  | 750 | 
9 | CC(C)C[C@H](N[C@@H](Cc1ccccc1)C(=O)OC(C)(C)C)C(=O)N[C@@H](CC1CCCCC1)[C@@H](O)[C@@H](O)CC(C)C |  | 340 | 
10 | CC(C)CC(N[C@@H](CCc1ccccc1)C(=O)OC(C)(C)C)C(=O)N[C@@H](CC1CCCCC1)[C@@H](O)[C@@H](O)CC(C)C (stereo in doubt; form 2) |  | 1000 | 
11 | CC(C)C[C@H](O)[C@H](O)[C@H](CC1CCCCC1)NC(=O)C(C)N[C@@H](Cc1ccccc1)C(=O)N1CCOCC1 (single isomer, unassigned; more polar) |  | 1000 | 
12 | CC(C)C[C@@H](N[C@@H](Cc1ccccc1)C(=O)OC(C)(C)C)C(=O)N[C@@H](CC1CCCCC1)[C@@H](O)[C@@H](O)CC(C)C |  | 2700 | 
13 | CCCC[C@H](O[C@@H](Cc1ccccc1)C(=O)N1CCC(OCS(C)(=O)=O)CC1)C(=O)N[C@@H](CC1CCCCC1)[C@@H](O)[C@@H](O)CC(C)C |  | 780 | 
14 | CCCC[C@H](O[C@@H](Cc1ccccc1)C(=O)N1CCC(OCCC)CC1)C(=O)N[C@@H](CC1CCCCC1)[C@@H](O)[C@@H](O)CC(C)C |  | 290 | 
15 | C=CCOC1CCN(C(=O)[C@H](Cc2ccccc2)O[C@@H](CCCC)C(=O)N[C@@H](CC2CCCCC2)[C@@H](O)[C@@H](O)CC(C)C)CC1 |  | 160 | 
16 | CC(C)CC(N[C@@H](CCc1ccccc1)C(=O)OC(C)(C)C)C(=O)N[C@@H](CC1CCCCC1)[C@@H](O)[C@@H](O)CC(C)C (stereo in doubt; form 1) |  | 4000 | 
17 | CC(C)C[C@H](O)[C@H](O)[C@H](CC1CCCCC1)NC(=O)C(C)N[C@H](Cc1ccccc1)C(=O)N1CCOCC1 (single isomer, unassigned) |  | 1000 | 
18 | CCN(CC)C(=O)[C@H](Cc1ccccc1)O[C@@H](C)C(=O)N[C@@H](CC1CCCCC1)[C@@H](O)[C@@H](O)CC(C)C |  | > 1000 | 

More lines, in order of falling IC50 (Renin [2]), values ahead:

Row | IC50 (Renin [1]) [nM] | IC50 (Renin [2]) [nM] | SMILES | also measured
19 |  | 160 | CCOC(=O)C(CCc1ccccc1)N[C@@H](CC(C)C)C(=O)N[C@@H](CC1CCCCC1)[C@@H](O)[C@@H](O)CC(C)C (single isomer, unassigned; more polar) | 
20 |  | 150 | CCOC(=O)C(CCc1ccccc1)N[C@@H](C)C(=O)N[C@@H](CC1CCCCC1)[C@@H](O)[C@@H](O)CC(C)C (single isomer, unassigned; more polar) | 
21 |  | 130 | CCOC(=O)C(CCc1ccccc1)N[C@@H](C)C(=O)N[C@@H](CC1CCCCC1)[C@@H](O)[C@@H](O)CC(C)C (single isomer, unassigned; less polar) | 
22 |  | 130 | CCCC[C@H](O[C@@H](Cc1ccccc1)C(=O)N1CCC(OCSC)CC1)C(=O)N[C@@H](CC1CCCCC1)[C@@H](O)[C@@H](O)CC(C)C | 
23 |  | 130 | CCNC(=O)[C@H](Cc1ccccc1)O[C@@H](C)C(=O)N[C@@H](CC1CCCCC1)[C@@H](O)[C@@H](O)CC(C)C | 
24 |  | 130 | CCCC[C@H](O[C@@H](Cc1ccccc1)C(=O)N1CCC(O)CC1)C(=O)N[C@@H](CC1CCCCC1)[C@@H](O)[C@@H](O)CC(C)C | 
25 |  | 85 | CC(C)C[C@H](O)[C@H](O)[C@H](CC1CCCCC1)NC(=O)C(C)N[C@@H](Cc1ccccc1)C(=O)N1CCOCC1 (single isomer, unassigned; less polar) | 
26 | 4300 | 45 | CC(C)C[C@H](O)[C@H](O)[C@H](CC1CCCCC1)NC(=O)[C@H](C)O[C@@H](Cc1ccccc1)C(=O)N1CCOCC1 | 
27 |  | 44 | CCCC[C@H](O[C@@H](Cc1ccccc1)C(=O)N1CCC(OC)CC1)C(=O)N[C@@H](CC1CCCCC1)[C@@H](O)[C@@H](O)CC(C)C | 
28 | 1800 | 31 | CCCC[C@H](N[C@@H](Cc1ccccc1)C(=O)N1CCC(OCCOC)CC1)C(=O)N[C@@H](CC1CCCCC1)[C@@H](O)[C@@H](O)CC(C)C | 
29 | 8100 | 25 | CC(C)C[C@H](O)[C@H](O)[C@H](CC1CCCCC1)NC(=O)[C@H](C)O[C@@H](Cc1ccccc1)C(=O)N1CCCCC1 | 
30 |  | 24 | CCCC[C@H](O[C@@H](Cc1ccccc1)C(=O)N1CCCCC1)C(=O)N[C@@H](CC1CCCCC1)[C@@H](O)[C@@H](O)CC(C)C | 
31 | 1300 | 18 | CCCC[C@H](O[C@@H](Cc1ccccc1)C(=O)N1CCC(CCOC)CC1)C(=O)N[C@@H](CC1CCCCC1)[C@@H](O)[C@@H](O)CC(C)C | 
32 | 1000 | 15 | CCCC[C@H](O[C@@H](Cc1ccccc1)C(=O)N1CCOCC1)C(=O)N[C@@H](CC1CCCCC1)[C@@H](O)[C@@H](O)CC(C)C | 
33 | 1200 | 13 | CCCC[C@H](N[C@@H](Cc1ccccc1)C(=O)N1CCOCC1)C(=O)N[C@@H](CC1CCCCC1)[C@@H](O)[C@@H](O)CC(C)C | 
34 | 120 | 1.8 | CCCC[C@H](O[C@@H](Cc1ccccc1)C(=O)N1CCC(SCOC)CC1)C(=O)N[C@@H](CC1CCCCC1)[C@@H](O)[C@@H](O)CC(C)C | 
35 | 31 | 1.4 | CCC[C@H](O[C@@H](Cc1ccccc1)C(=O)N1CCC(OCOC)CC1)C(=O)N[C@@H](CC1CCCCC1)[C@@H](O)[C@@H](O)CC(C)C | IC50 (Renin [3]): 5.5 nM; IC50 (Renin [4]): 3.3 nM
36 | 8.2 | 1.2 | CCCCNC(=O)[C@@H](C[C@H](O)[C@H](CC1CCCCC1)NC(=O)[C@H](CCCC)O[C@@H](Cc1ccccc1)C(=O)N1CCC(OCOC)CC1)C(C)C | 
37 | 17 | 1.1 | CCCC[C@H](N[C@@H](Cc1ccccc1)C(=O)N1CCC(OCOC)CC1)C(=O)N[C@@H](CC1CCCCC1)[C@@H](O)[C@@H](O)CC(C)C | IC50 (Renin [3]): 2.8 nM; IC50 (Renin [4]): 3.9 nM
38 | 13 | 1 | CCCC[C@H](O[C@@H](Cc1ccccc1)C(=O)N1CCC(OCOC)CC1)C(=O)N[C@@H](CC1CCCCC1)[C@@H](O)[C@@H](O)CC(C)C | IC50 (Renin [3]): 3.2 nM; IC50 (Renin [4]): 3 nM
39 | 8.7 | 0.9 | CCCCNC(=O)[C@@H](C[C@H](O)[C@H](CC1CCCCC1)NC(=O)[C@H](CCCC)N[C@@H](Cc1ccccc1)C(=O)N1CCC(OCOC)CC1)C(C)C | bioavailability [5]: 7.1%
40 | 120 | 0.9 | CC[C@H](O[C@@H](Cc1ccccc1)C(=O)N1CCC(OCOC)CC1)C(=O)N[C@@H](CC1CCCCC1)[C@@H](O)[C@@H](O)CC(C)C | IC50 (Renin [3]): 5.4 nM; IC50 (Renin [4]): 7.9 nM
